In ChEMBL document CHEMBL4000230, “Design, synthesis and biological evaluation of regioisomers of 666-15 as inhibitors of CREB-mediated gene transcription” (Bioorg Med Chem Lett, 2017) one finds GI50 and IC50 data, which are given here for four compounds.

Molecules are shown by their SMILES.

Experiment [1] has as its system MDA-MB-468. Nature of the experiment: Cytotoxicity against human MDA-MB-468 cells assessed as growth inhibition after 72 hrs by MTT assay. The format is functional. Particulars: MDA-MB-468, 72 h. Summed up: (§1)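 Growth inhibition read by MTT after 72 h incubation of the indicated cells with drug; GI50 taken from this assay.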
On the technique in general: Formazan colour is commonly taken as a measure of viable cells.

Experiment [2] can be described thus: Inhibition of forskolin-stimulated CREB (unknown origin)-mediated gene transcription in HEK293T cells preincubated for 30 mins followed by forskolin-stimulation measured after 6 hrs by luciferase reporter gene assay. Conditions: Homo sapiens, HEK-293T. The format is cell-based. The essentials:
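HEK 293T cells transfected with a renilla luciferase reporter driven by three tandem CRE copies. Treated with increasing compound concentrations (50 nM to 50 μM) for 30 min, then forskolin (10 μM) for 6 h, then luciferase measured. Luciferase normalized to lysate protein concentration. IC50 by non-linear regression of dose-response curves.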

The subject of experiment [3] is MDA-MB-231. The experiment is described as follows: Cytotoxicity against human MDA-MB-231 cells assessed as growth inhibition after 72 hrs by MTT assay. Particulars: MDA-MB-231, 72 h. The format is functional. The essentials: as §1

As usually defined, the GI50 is the concentration at which growth is held to half of that of the control. As a reminder, the IC50 is the concentration that inhibits the measured activity by half. Regarding `NCCCOc1ccc2ccccc2c1C(=O)NCCOc1cc2ccccc2cc1C(=O)Nc1ccc(Cl)cc1O`, the results for the GI50 in experiment [1] and in experiment [3] were 1.7 µM and 4.31 µM, respectively. In addition, in experiment [2], the IC50 was determined as 18.9 µM.

For the compound `NCCCOc1cc(C(=O)NCCOc2cc3ccccc3cc2C(=O)Nc2ccc(Cl)cc2O)cc2ccccc12`, the GI50 in experiment [1] was found to be 0.55 µM; in experiment [3], 2.68 µM. For the same compound, the IC50 in experiment [2] was 17.2 µM.

Consider `NCCCOc1cc(C(=O)NCCOc2cc3ccccc3cc2C(=O)Nc2ccc(Cl)cc2O)c2ccccc2c1`, for which the concentration for 50% growth inhibition (GI50) in experiment [1] worked out at 1.65 µM; in experiment [3], 3.82 µM. In addition, in experiment [2], it took 19 µM to reach half-maximal inhibition (IC50).

For the compound `NCCCOc1c(C(=O)NCCOc2cc3ccccc3cc2C(=O)Nc2ccc(Cl)cc2O)ccc2ccccc12`, the figures for the GI50 in experiment [1] and in experiment [3] were 1.93 µM and 3.12 µM, respectively. Moreover, in experiment [2], half-maximal inhibition (IC50) required 24 µM.
